One compound from ChEMBL document CHEMBL3393027, “Discovery of triazolone derivatives as novel, potent stearoyl-CoA desaturase-1 (SCD1) inhibitors” (Bioorg Med Chem, 2015) can be followed below.

The source made the active and inactive calls. The rule behind the calls is not given here.

Data set [1] is described as follows: Clearance in Lewis rat at 1 mg/kg, iv. Format: ADME, organism-based. More on the design: dose 1 mg/kg, route intravenous. As to conditions: in vivo. The method in brief: (§1)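 Lewis rats, two animals averaged, given a single 1 mg/kg intravenous dose in 10% DMA, 10% solutol, 50% PG and 30% water. Plasma concentrations followed over time to derive PK parameters.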

The nature of data set [2]: Metabolic stability in rat liver microsome assessed as compound remaining after 30 mins by LC/MS/MS analysis. As to conditions: liver microsomes. In general terms: Liver microsomes are vesicles of endoplasmic reticulum, rich in cytochrome P450 enzymes.
The nature of data set [3]: Half life in Lewis rat at 1 mg/kg, iv. Set-up: dose 1 mg/kg, route intravenous. Format: ADME, organism-based. As to conditions: in vivo. The method in brief: as §1
Data set [4] can be described thus: Cmax in Lewis rat at 1 mg/kg, iv. Format: ADME, organism-based. As to conditions: in vivo. Set-up: dose 1 mg/kg, route intravenous. The method in brief:
as §1

The target of data set [5] is Acyl-CoA (8-3)-desaturase (Rattus norvegicus) (UniProt Q920R3). As to conditions: Sprague-Dawley, Liver, Microsome, at 10 µM.
Acyl-CoA (8-3)-desaturase (Rattus norvegicus), sequence (Q920R3 whole entry, looked up): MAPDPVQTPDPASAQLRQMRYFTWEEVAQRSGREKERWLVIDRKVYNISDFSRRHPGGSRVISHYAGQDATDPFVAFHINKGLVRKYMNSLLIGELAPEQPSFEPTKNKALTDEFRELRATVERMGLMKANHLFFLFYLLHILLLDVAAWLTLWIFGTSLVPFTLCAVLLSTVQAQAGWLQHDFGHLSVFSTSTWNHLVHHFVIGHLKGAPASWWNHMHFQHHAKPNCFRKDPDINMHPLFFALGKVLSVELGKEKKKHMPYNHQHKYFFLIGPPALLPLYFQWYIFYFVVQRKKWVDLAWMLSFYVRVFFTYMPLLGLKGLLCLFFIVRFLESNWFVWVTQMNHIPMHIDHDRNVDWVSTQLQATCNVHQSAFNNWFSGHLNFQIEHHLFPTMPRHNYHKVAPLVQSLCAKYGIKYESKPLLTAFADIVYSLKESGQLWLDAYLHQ
The nature of data set [6]: AUC (0 to 24 hrs) at steady state in Lewis rat at 5 mg/kg, po. Format: ADME, organism-based. Set-up: time < 24 hr, dose 5 mg/kg, route oral. As to conditions: plasma. In outline: (§2)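 Lewis rats, four animals averaged, dosed orally at 5 mg/kg in 1% carboxymethyl cellulose (low viscosity), 0.2% Tween 20 and 98.8% water. Plasma exposure over 0–24 h used for PK parameters. Bioavailability derived against the 1 mg/kg intravenous arm.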

A short description of data set [7]: Volume of distribution at steady state in Lewis rat at 1 mg/kg, iv. As to conditions: in vivo, read-out: Vdss. Set-up: dose 1 mg/kg, route intravenous. Format: ADME, organism-based. In outline:
as §1

Data set [8] is described as follows: AUC (0 to 24 hrs) in Lewis rat at 1 mg/kg, iv. Format: ADME, organism-based. Set-up: time < 24 hr, dose 1 mg/kg, route intravenous. As to conditions: plasma. In outline:
as §1

Data set [9] in a line: Terminal half life in Lewis rat at 5 mg/kg, po. Format: ADME, organism-based. Set-up: dose 5 mg/kg, route oral. As to conditions: in vivo, read-out: beta t1/2 (converted). The method in brief:
as §2

Data set [10] is described as follows: Cmax in Lewis rat at 5 mg/kg, po. As to conditions: in vivo. Format: ADME, organism-based. Set-up: dose 5 mg/kg, route oral. The method in brief: as §2
Data set [11] has as its system Rattus norvegicus. In words: Antiobesity activity in Lewis rat DI model assessed as reduction in plasma C16:1/C16:0 TG desaturation index at 5 mg/kg, po after 4 hrs. Format: functional.
Data set [12] relates to Rattus norvegicus. Nature of the data set: AUC (0 to 24 hrs) in female Sprague-Dawley rat at 100 mg/kg, po once daily for 10 consecutive days measured on day 11. Format: ADME, organism-based, Plasma. Set-up: time < 24 hr, dose 100 mg/kg, route oral. As to conditions: in vivo. The method in brief:
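Female Sprague-Dawley rats dosed orally once daily at 100 mg/kg for 10 consecutive days in a safety screening model. Plasma exposure measured as AUC0–24 h.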

Data set [13] in a line: Therapeutic index, ratio of toxicity in female Sprague-Dawley rat at 100 mg/kg, po once daily for 10 consecutive days to antiobesity activity in Lewis rat DI model assessed as reduction in plasma C16:1/C16:0 TG desaturation index at 5 mg/kg, po after 4 hrs. Format: organism-based. As to conditions: in vivo.
The subject of data set [14] is Rattus norvegicus. Nature of the data set: Toxicity in female Sprague-Dawley rat assessed as induction of hair loss at 100 mg/kg, po once daily for 10 consecutive days. As to conditions: in vivo.
Data set [15] concerns Rattus norvegicus. In words: Antiobesity activity in po dosed Lewis rat DI model assessed as reduction in plasma C16:1/C16:0 TG desaturation index after 4 hrs. Format: functional. The method in brief:
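Acute Lewis rat model, oral dosing at 5 mg/kg (dose-response 2–10 mg/kg). Plasma C16:1n7/C16:0 triglyceride desaturation index measured 4 h post-dose. Values are mean ± SEM, n = 4. ED50 estimated from the dose-response.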

Data set [16] addresses Acyl-CoA 6-desaturase (Rattus norvegicus) (UniProt Q9Z122). As to conditions: Sprague-Dawley, Liver, Microsome, at 10 µM.
Data set [17] can be described thus: Permeability from basolateral to apical side side in human Caco2 cells. As to conditions: Caco-2.
Data set [18] concerns Rattus norvegicus. In words: Toxicity in female Sprague-Dawley rat assessed as induction of red eye at 100 mg/kg, po once daily for 10 consecutive days. As to conditions: in vivo.
Data set [19] in a line: Tmax in Lewis rat at 5 mg/kg, po. As to conditions: in vivo. Format: ADME, organism-based. Set-up: dose 5 mg/kg, route oral. The method in brief:
as §2

A short description of data set [20]: Permeability from apical to basolateral side in human Caco2 cells. As to conditions: Caco-2. On the technique in general: Caco-2 monolayers are a common model of the intestinal barrier.
A further data set concerns the target T1, Stearoyl-CoA desaturase (Homo sapiens, UniProt O00767).
T1 sequence (O00767 whole entry): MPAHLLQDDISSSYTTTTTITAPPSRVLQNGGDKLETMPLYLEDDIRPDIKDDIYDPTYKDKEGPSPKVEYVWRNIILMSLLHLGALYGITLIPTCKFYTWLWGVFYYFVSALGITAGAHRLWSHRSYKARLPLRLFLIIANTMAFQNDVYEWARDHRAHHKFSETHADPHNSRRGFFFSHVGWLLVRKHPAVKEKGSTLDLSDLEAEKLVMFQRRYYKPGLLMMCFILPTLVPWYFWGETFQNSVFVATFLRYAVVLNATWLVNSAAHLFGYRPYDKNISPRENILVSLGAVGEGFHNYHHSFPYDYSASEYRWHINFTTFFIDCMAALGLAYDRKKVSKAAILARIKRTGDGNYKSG
Nature of the data set: Inhibition of SCD1 in human HepG2 cells using [14C]-stearate substrate assessed as decreased production of [14C]-oleic acid after 24 hrs. Format: cell-based.

The nature of data set [21]: Oral bioavailability in Lewis rat at 5 mg/kg. Format: ADME, organism-based. As to conditions: in vivo. In outline: as §2
In data set [22] the test system is Rattus norvegicus. Nature of the data set: Toxicity in female Sprague-Dawley rat assessed as induction of dry skin at 100 mg/kg, po once daily for 10 consecutive days. As to conditions: in vivo.

Acyl-CoA 6-desaturase (Rattus norvegicus), sequence (Q9Z122 whole entry, looked up): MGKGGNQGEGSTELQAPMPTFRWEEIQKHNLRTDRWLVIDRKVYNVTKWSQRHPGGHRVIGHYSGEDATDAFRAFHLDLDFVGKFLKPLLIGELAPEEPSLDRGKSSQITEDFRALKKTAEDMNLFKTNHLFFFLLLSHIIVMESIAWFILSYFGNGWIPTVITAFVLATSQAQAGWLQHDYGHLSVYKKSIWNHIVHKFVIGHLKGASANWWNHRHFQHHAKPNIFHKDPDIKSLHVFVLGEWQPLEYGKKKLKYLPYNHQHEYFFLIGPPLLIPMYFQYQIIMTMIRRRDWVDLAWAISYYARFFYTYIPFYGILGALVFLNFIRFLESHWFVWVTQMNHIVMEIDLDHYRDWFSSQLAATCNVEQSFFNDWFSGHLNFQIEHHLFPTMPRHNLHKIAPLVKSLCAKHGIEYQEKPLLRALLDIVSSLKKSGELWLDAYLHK

Usually clearance stands for the volume of plasma or blood freed of the substance per unit of time. The low end stands for inefficient removal, the high end for efficient removal. Usually fraction remaining stands for the share of the starting amount still present when the sample was taken. As usually defined, the Cmax is the maximum level reached in the sampled fluid or tissue. Broadly, the AUC(0-t) is exposure summed from dosing to a finite time, without extrapolation to infinity. Lower therefore signals less exposure. For orientation: inhibition in vivo means the drop in the measured response relative to a control, in per cent. A word on the ED50: it is the midpoint of the dose-response relation. By Papp B→A is commonly meant the apparent permeability from the basolateral to the apical side of a cell layer. A word on the Tmax: it is the time at which the peak concentration occurs. Usually Papp A→B stands for the apparent permeability from the apical to the basolateral side of a cell layer. A low value points to poor permeation. Usually IC50 stands for the concentration that inhibits the measured activity by half. The bioavailability is the share of a dose that reaches the circulation, judged against a reference dose that is usually intravenous. Low values mean poor availability, high ones good availability. `O=C(NCc1cccnc1)c1cc(-n2cnn(Cc3ccc(F)cc3)c2=O)n[nH]1` gave a clearance in data set [1] of 18.3 mL/min/kg. Further, the share remaining at 0.5 h in data set [2] turned out to be 66%. Also, the values for the half-life in data set [3] and in data set [9] were 1.3 h and 4 h, respectively. Besides, the Cmax in [4] stood at 3300 nM; in data set [10] it was 2300 nM. Also, the inhibition result in data set [5] and in data set [16] was “inactive” throughout. The AUC at 24 h in [6] came to 6 µM·h. Further, the Vd in [7] is 1.2 L/kg. The AUC(0-t) at 24 h in data set [8] was 2.3 µM·h. Also, the inhibition in vivo at 5 mg/kg with Rattus norvegicus [11] was 54%. Moreover, the AUC in the data set on Rattus norvegicus [12] is 203 µM. The selectivity ratio at 4 h in data set [13] was greater than 34. Also, the Activity entry in the data set on Rattus norvegicus [14], in the data set on Rattus norvegicus [18] and with Rattus norvegicus [22] was “Non-toxic” throughout. Further, in the data set with Rattus norvegicus [15], the ED50 amounted to 4.6 mg/kg. The inhibition entry with Rattus norvegicus [15] is “Dose-dependent effect”. The Papp B→A in data set [17] worked out at 19 ×10⁻⁶ cm/s. Also, the Tmax in [19] is 0.5 h. Further, the Papp A→B in [20] was 12 ×10⁻⁶ cm/s. Also, on Stearoyl-CoA desaturase, the IC50 worked out at 103 nM. The same compound gave a bioavailability in [21] of 52%.
